# KDM4C inh: inhibitors of GASC-1 (KDM4C) histone demethylase, primary screen, biochemical, single concentration HTS. GST-KDM4C 2-372, H3K9me3 peptide, LANCE TR-FRET. inhibition, % at 12.5 µM. Lysine-specific demethylase 4C (Homo sapiens), Q9H3R0. 0.15% of 96,000 active. AID 720574, 2013;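 active = mean replicate inhibition above about 25%, with at least 55% of replicates also reaching it, limit read from the data, passing the limit was not always enough; inconclusive = only one of those two conditions met; inactive = neither condition met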
# Target sequence (Q9H3R0 2-372 limits assumed): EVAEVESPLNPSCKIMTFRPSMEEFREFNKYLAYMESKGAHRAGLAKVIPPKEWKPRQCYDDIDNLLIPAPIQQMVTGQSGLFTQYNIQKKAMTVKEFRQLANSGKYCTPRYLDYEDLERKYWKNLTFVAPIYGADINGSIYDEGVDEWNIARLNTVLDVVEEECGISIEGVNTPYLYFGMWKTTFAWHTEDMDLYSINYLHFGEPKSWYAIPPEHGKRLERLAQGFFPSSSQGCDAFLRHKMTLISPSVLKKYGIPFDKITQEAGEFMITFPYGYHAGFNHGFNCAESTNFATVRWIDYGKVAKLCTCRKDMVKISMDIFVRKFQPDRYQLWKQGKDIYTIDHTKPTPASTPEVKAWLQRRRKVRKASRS
#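 System: N-terminal GST-fused human GASC-1 (KDM4C) fragment, residues 2-372; amount: enzyme final amount 10 nM; incubation: reaction 30 min RT, detection step 1 h RT; medium: HEPES buffer, pH 7.5, plus ascorbate; technique: LANCE TR-FRET, Eu antibody, ULight-streptavidin, EDTA, ex 340 nm, em 618/671 nm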
# Pf Dd2 growth: P. falciparum Dd2 growth inhibitors, primary screen, SYBR Green fluorescence, single dose replicates | 72 h; active compounds read low | activity change, % at 10 µM | 2.3% of 94,000 active; in the data active = activity change below about -80%; inconclusive = no clear call, values can overlap the other calls
# T cruzi growth-1: T. cruzi intracellular proliferation inhibitors, primary screen, cell-based, beta-gal Tulahuen parasites, NIH3T3 host, luminescence. AID 624255, 2012. inhibition, % at 8.34 µM. 5.9% of 77,000 active. T. cruzi beta-gal in NIH3T3, GalScreen luminescence, 90 h;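 active = mean inhibition above about 93%, with at least 55% of replicates each passing it, limit read from the data, passing the limit was not always enough; inconclusive = only one of those two conditions holds; inactive = neither condition holds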
# IDH1 mut inh: inhibitors of IDH1 R132H reductase, primary screen, biochemical, plate reader, single point; Isocitrate dehydrogenase [NADP] cytoplasmic (Homo sapiens), O75874; diaphorase/resazurin fluorescence, 60 min; inhibition, % at 10 µM; 0.18% of 70,000 active; AID 624101, 2012; in the data active = inhibition above about 34%; inconclusive = no clear call, values can overlap the other calls; inactive = below about 11%;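 also: 0% = DMSO and 100% = no enzyme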
# T cruzi growth-2: T. cruzi intracellular proliferation inhibitors, confirmation, cell-based, NIH3T3 host, beta-gal parasite, luminescence, cherry-pick | inhibition, % at 8.35 µM | 72% of 5,600 active | shares compounds with T cruzi growth-1 | T. cruzi beta-gal in NIH3T3, GalScreen luminescence, 90 h;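 active = mean replicate inhibition above about 95% and at least 55% of replicates individually reaching it, limit read from the data; inconclusive = only one of the two criteria is met; inactive = neither criterion is met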
# T cruzi growth-3: inhibitors of intracellular T. cruzi replication, confirmation, NIH3T3 host cells, beta-gal parasites, cherry-pick, set 2 | shares compounds with T cruzi growth-1 | T. cruzi beta-gal in NIH3T3, GalScreen luminescence, 90 h | inhibition, % at 2.09 µM | 21% of 5,600 active;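 active = mean inhibition above about 95%, with at least 55% of replicates also reaching it, limit read from the data; inconclusive = meets just one of the two conditions; inactive = meets neither condition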;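 also: plate controls were neutral control median for no effect and positive control median for full effect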
# 3T3 cytotox: cytotoxicity in mouse NIH/3T3 fibroblasts, confirmation, cytotoxicity control for T. cruzi proliferation inhibitor project, cell-based, cherry-pick, single point | shares compounds with T cruzi growth-1 | NIH/3T3 viability, CellTiter-Glo ATP luminescence, 90 h | cytotoxicity (signal decrease), % at 8.35 µM | 14% of 5,600 active | AID 651742, 2012;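 active = mean signal decrease across replicates above about 35% based on untreated-well scatter, with enough replicates individually passing, limit read from the data; inconclusive = no rule stated though some were filed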;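 also: 0% = median of neutral control wells and 100% = median of positive control wells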
# NIH3T3 tox 2: NIH/3T3 fibroblast cytotoxicity, confirmation, cytotoxicity control, cell-based, cherry-pick, single point, set 2. NIH/3T3 viability, CellTiter-Glo ATP luminescence, 90 h. AID 651744, 2012. 56% of 5,600 active. inhibition, % at 24.9 µM. shares compounds with T cruzi growth-1;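 active = mean loss of cell viability signal at or above a set limit, and enough replicates individually reaching it; inconclusive = meets only the mean limit or only the replicate share; inactive = meets neither condition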;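 also: 0% = median of neutral control wells and 100% = median of positive control wells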
# * = called active by the depositor; ? = inconclusive; . = no result shown. Shown are actives, neighbours in structure and some others; about 5.9% of the full set was active somewhere.
SMILES,KDM4C inh,Pf Dd2 growth,T cruzi growth-1,IDH1 mut inh,T cruzi growth-2,T cruzi growth-3,3T3 cytotox,NIH3T3 tox 2
CCCNC(=O)N1[C@H](CNC(C)=O)[C@@H](c2ccc(-c3ccccc3)cc2)[C@@H]1CO,-1,-2,110*,.,29,-29,-8,14
CN(C)C(=O)c1ccc(-c2ccc3c(c2)[C@@H]2[C@@H](CCN2C(=O)C2CCOCC2)[C@H](CO)N3C)cc1,2,-15,97*,.,106*,40,-5,11
C[C@@H]1CN([C@@H](C)CO)C(=O)c2cc(NC(=O)NC3CCCCC3)ccc2O[C@@H](C)CCCCO[C@@H]1CN(C)Cc1ccncc1,1,-5,87,0,.,.,.,.
O=C(c1ccccc1)N1CC[C@@H]2[C@H](CO)Nc3ccc(C#Cc4ccccc4F)cc3[C@@H]21,5,-30,105*,.,104*,72,45*,106*
OC[C@H]1[C@H](c2ccc(C#CC3CC3)cc2)[C@H]2CN(CCC(F)(F)F)CCCCN21,.,1,98*,.,111*,32,34,106*
Cc1nnc(SCC(=O)Nc2ccccc2C(=O)c2ccccc2)s1,.,.,.,0,.,.,.,.
C[C@@H]1CN([C@H](C)CO)S(=O)(=O)c2ccc(C#CCN(C)C)cc2O[C@H]1CN(C)Cc1ccccc1F,8,-67,110*,0,106*,87,61*,106*
C[C@H]1CCCCO[C@H](CN(C)Cc2ccc(C(F)(F)F)cc2)[C@@H](C)CN([C@@H](C)CO)C(=O)c2cc(NC(=O)Nc3ccc4c(c3)OCO4)ccc2O1,1,-30,74,.,.,.,.,.
C[C@@H]1CN([C@H](C)CO)C(=O)c2cc(NS(=O)(=O)c3ccc(F)cc3)ccc2O[C@@H](C)CCCCO[C@@H]1CN(C)S(=O)(=O)c1ccc(F)cc1,0,-73,107*,.,103*,72,-13,2
OC[C@H]1[C@H](c2ccc(-c3ccccc3)cc2)[C@@H]2CN(CCC(F)(F)F)CCCCN12,0,-65,106*,.,100*,75,65*,102*
CC(C)C#Cc1ccc([C@@H]2[C@H]3CN(C(=O)c4ccc5c(c4)OCO5)CCCCN3[C@H]2CO)cc1,-1,-8,39,.,.,.,.,.
C[C@H]1CCCCO[C@H](CN(C)Cc2ccc3c(c2)OCO3)[C@@H](C)CN([C@@H](C)CO)C(=O)c2cc(NC(=O)Nc3ccc4c(c3)OCO4)ccc2O1,0,-65,100*,-2,99*,110*,32,106*
C[C@H]1CN([C@@H](C)CO)C(=O)c2cc(/C=C/c3ccccc3)cnc2O[C@H]1CN(C)C(=O)c1cccc(F)c1,.,-62,107,0,.,.,.,.
COc1ccc(-c2ccc3c(c2)[C@@H]2[C@@H](CCN2C(=O)C2CCC2)[C@H](CO)N3C)cc1,11,-17,.,.,.,.,.,.
O=C(NCCCN1CCOCC1)[C@@H]1[C@@H](CO)[C@@H]2Cn3c(ccc(C4=CCCC4)c3=O)[C@H]1N2,0,16,?,.,51,11,17,-4
O=C(NCCCN1CCOCC1)[C@H]1N[C@H]2c3ccc(C4=CCCCC4)c(=O)n3C[C@H]2[C@@H]1CO,-2,7,?,.,-19,-15,-9,0
C[C@H]1CCCCO[C@H](CN(C)C(=O)Nc2ccc(F)cc2)[C@@H](C)CN([C@@H](C)CO)C(=O)c2cc(NC(=O)Nc3ccccc3)ccc2O1,0,-51,?,.,108*,88,15,11
Cc1cc(C)c(S(=O)(=O)NCC(=O)Nc2ccc(C(C)C)cc2)c(C)c1,.,.,.,-1,.,.,.,.
